{"source": "ChEMBL document CHEMBL1153198", "about": "“Design, synthesis and prostate cancer cell-based studies of analogs of the Rho/MKL1 transcriptional pathway inhibitor, CCG-1423” (Bioorg Med Chem Lett, 2010)", "key": {"[1]": {"biological_target": "Transforming protein RhoA/Rho-related GTP-binding protein RhoC (Homo sapiens, UniProt P61586+P08134)", "assay": "Inhibition of RhoA/C-mediated transcriptional response in human PC3 cells by serum response factor-luciferase reporter gene assay", "format": "cell-based", "details": "pc-3"}, "[2]": {"system": "PC-3", "assay": "Antiinvasive activity in human PC3 cells at 100 uM by Matrigel cell invasion assay", "format": "functional", "outline": "(§1)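 PC-3 cells (2 × 10^5) were seeded in low-serum DMEM (0.5% FBS) in the upper chamber of 24-well Matrigel inserts, with compound or DMSO. The lower well held the same 0.5% FBS medium, and cells were incubated 24 h at 37 °C in 5% CO2. Inserts were methanol-fixed, stained with 0.5% crystal violet, and non-invaded cells were wiped off. Stain was extracted in 20% acetic acid and read at 595 nm.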"}, "[3]": {"system": "PC-3", "assay": "Cytotoxicity against human PC3 cells assessed as inhibition of mitochondrial metabolism at 10 uM by WST-1 assay", "format": "functional"}, "[4]": {"system": "PC-3", "assay": "Cytotoxicity against human PC3 cells assessed as inhibition of mitochondrial metabolism at 100 uM by WST-1 assay", "format": "functional"}, "[5]": {"system": "PC-3", "assay": "Antiinvasive activity in human PC3 cells at 10 uM by Matrigel cell invasion assay", "format": "functional", "outline": "as §1"}}}
{"smiles": "O=C(N[C@@H]1CCC[C@@H]1C(=O)Nc1ccc(Cl)cc1)c1cc(C(F)(F)F)cc(C(F)(F)F)c1", "values": [{"measurement": "IC50", "setting": "[1]", "value": "> 100", "unit": "µM"}]}
{"smiles": "O=C(Nc1ccccc1C(=O)Nc1ccc(Cl)cc1)c1cc(C(F)(F)F)cc(C(F)(F)F)c1", "values": [{"measurement": "IC50", "setting": "[1]", "value": "> 100", "unit": "µM"}]}
{"smiles": "O=C(NCCCOc1ccc(Cl)cc1)c1cc(C(F)(F)F)cc(C(F)(F)F)c1", "values": [{"measurement": "IC50", "setting": "[1]", "value": 8.9, "unit": "µM"}, {"measurement": "inhibition at 100 µM", "setting": "[2]", "value": 26, "unit": "%"}]}
{"smiles": "O=C(Nc1ccc(Cl)cc1)C1CCN(C(=O)c2cc(C(F)(F)F)cc(C(F)(F)F)c2)CC1", "values": [{"measurement": "IC50", "setting": "[1]", "value": 16, "unit": "µM"}]}
{"smiles": "O=C(CCc1cn(-c2cc(C(F)(F)F)cc(C(F)(F)F)c2)nn1)Nc1ccc(Cl)cc1", "values": [{"measurement": "IC50", "setting": "[1]", "value": "> 100", "unit": "µM"}]}
{"smiles": "O=C(CONC(=O)c1ccccc1)Nc1ccc(Cl)cc1", "values": [{"measurement": "IC50", "setting": "[1]", "value": "> 100", "unit": "µM"}]}
{"smiles": "O=C(Nc1ccc(Cl)cc1)c1cccc(NC(=O)c2cc(C(F)(F)F)cc(C(F)(F)F)c2)c1", "values": [{"measurement": "IC50", "setting": "[1]", "value": 1.7, "unit": "µM"}]}
{"smiles": "CN(C(=O)CCNC(=O)c1cc(C(F)(F)F)cc(C(F)(F)F)c1)c1ccc(Cl)cc1", "values": [{"measurement": "IC50", "setting": "[1]", "value": "> 100", "unit": "µM"}]}
{"smiles": "O=C(CONC(=O)c1cccc(C(F)(F)F)c1)Nc1ccc(Cl)cc1", "values": [{"measurement": "IC50", "setting": "[1]", "value": 27, "unit": "µM"}, {"measurement": "inhibition at 10 µM", "setting": "[3]", "value": 0, "unit": "%"}, {"measurement": "inhibition at 100 µM", "setting": "[4]", "value": 58, "unit": "%"}]}
{"smiles": "O=C(c1cc(C(F)(F)F)cc(C(F)(F)F)c1)N1CCC(=O)N(c2ccc(Cl)cc2)CC1", "values": [{"measurement": "IC50", "setting": "[1]", "value": "> 100", "unit": "µM"}]}
{"smiles": "O=C(CONC(=O)c1cc(C(F)(F)F)cc(C(F)(F)F)c1)Nc1cccc(Cl)c1", "values": [{"measurement": "IC50", "setting": "[1]", "value": 5.9, "unit": "µM"}]}
{"smiles": "O=C(CONC(=O)c1ccc(C(F)(F)F)cc1)Nc1ccc(Cl)cc1", "values": [{"measurement": "IC50", "setting": "[1]", "value": 29, "unit": "µM"}, {"measurement": "inhibition at 10 µM", "setting": "[3]", "value": 0, "unit": "%"}, {"measurement": "inhibition at 100 µM", "setting": "[4]", "value": 56, "unit": "%"}]}
{"smiles": "O=C(CONC(=O)c1ccc(Cl)cc1)Nc1cc(C(F)(F)F)cc(C(F)(F)F)c1", "values": [{"measurement": "IC50", "setting": "[1]", "value": 8.6, "unit": "µM"}]}
{"smiles": "O=C(Nc1cc(C(F)(F)F)cc(C(F)(F)F)c1)C1CCN(C(=O)c2ccc(Cl)cc2)CC1", "values": [{"measurement": "IC50", "setting": "[1]", "value": 10, "unit": "µM"}, {"measurement": "inhibition at 10 µM", "setting": "[3]", "value": 10, "unit": "%"}, {"measurement": "inhibition at 100 µM", "setting": "[4]", "value": 88, "unit": "%"}]}
{"smiles": "O=C(NCCCNc1ccc(Cl)cc1)c1cc(C(F)(F)F)cc(C(F)(F)F)c1", "values": [{"measurement": "IC50", "setting": "[1]", "value": 5.1, "unit": "µM"}]}
{"smiles": "O=C(NCCc1cn(-c2ccc(Cl)cc2)nn1)c1cc(C(F)(F)F)cc(C(F)(F)F)c1", "values": [{"measurement": "IC50", "setting": "[1]", "value": "> 100", "unit": "µM"}]}
{"smiles": "O=C(CONC(=O)c1cc(C(F)(F)F)cc(C(F)(F)F)c1)Nc1ccc(Cl)cc1", "values": [{"measurement": "IC50", "setting": "[1]", "value": 4.7, "unit": "µM"}]}
{"smiles": "O=C(Nc1ccc(Cl)cc1)C1CCN(C(=O)c2cc(C(F)(F)F)cc(C(F)(F)F)c2)C1", "note": "(centres undefined)", "values": [{"measurement": "IC50", "setting": "[1]", "value": 16.3, "unit": "µM"}, {"measurement": "inhibition at 100 µM", "setting": "[4]", "value": 67, "unit": "%"}]}
{"smiles": "O=C(CC1CCCCN1C(=O)c1cc(C(F)(F)F)cc(C(F)(F)F)c1)Nc1ccc(Cl)cc1", "note": "(centres undefined)", "values": [{"measurement": "IC50", "setting": "[1]", "value": 9.5, "unit": "µM"}, {"measurement": "inhibition at 100 µM", "setting": "[4]", "value": 14, "unit": "%"}]}
{"smiles": "FC(F)(F)c1cc(CNCCCNc2ccc(Cl)cc2)cc(C(F)(F)F)c1", "values": [{"measurement": "IC50", "setting": "[1]", "value": 9.1, "unit": "µM"}, {"measurement": "inhibition at 100 µM", "setting": "[2]", "value": 86, "unit": "%"}]}
{"smiles": "O=C(CCCCNC(=O)c1cc(C(F)(F)F)cc(C(F)(F)F)c1)Nc1ccc(Cl)cc1", "values": [{"measurement": "IC50", "setting": "[1]", "value": "> 100", "unit": "µM"}]}
{"smiles": "O=C(CNC(=O)c1cc(C(F)(F)F)cc(C(F)(F)F)c1)Nc1ccc(Cl)cc1", "values": [{"measurement": "IC50", "setting": "[1]", "value": 33, "unit": "µM"}]}
{"smiles": "O=C(CCNC(=O)c1cc(C(F)(F)F)cc(C(F)(F)F)c1)Nc1ccc(Cl)cc1", "values": [{"measurement": "IC50", "setting": "[1]", "value": 38, "unit": "µM"}, {"measurement": "inhibition at 100 µM", "setting": "[4]", "value": 10, "unit": "%"}]}
{"smiles": "O=C(CONC(=O)c1cc(C(F)(F)F)cc(C(F)(F)F)c1)Nc1ccccc1", "values": [{"measurement": "IC50", "setting": "[1]", "value": 36, "unit": "µM"}, {"measurement": "inhibition at 10 µM", "setting": "[3]", "value": 0, "unit": "%"}, {"measurement": "inhibition at 100 µM", "setting": "[4]", "value": 37, "unit": "%"}]}
{"smiles": "O=C(CCNC(=O)c1cc(C(F)(F)F)cc(C(F)(F)F)c1)NCc1ccc(Cl)cc1", "values": [{"measurement": "IC50", "setting": "[1]", "value": "> 100", "unit": "µM"}]}
{"smiles": "O=C(CCCNC(=O)c1cc(C(F)(F)F)cc(C(F)(F)F)c1)Nc1ccc(Cl)cc1", "values": [{"measurement": "IC50", "setting": "[1]", "value": 21, "unit": "µM"}]}
{"smiles": "O=C(CCNCc1cc(C(F)(F)F)cc(C(F)(F)F)c1)Nc1ccc(Cl)cc1", "values": [{"measurement": "IC50", "setting": "[1]", "value": 8.1, "unit": "µM"}, {"measurement": "inhibition (INH)", "setting": "[5]", "value": 47, "unit": "%"}]}
{"smiles": "O=C(Nc1ccc(Cl)cc1)C1CCCN1C(=O)c1cc(C(F)(F)F)cc(C(F)(F)F)c1", "note": "(centres undefined)", "values": [{"measurement": "IC50", "setting": "[1]", "value": 69, "unit": "µM"}, {"measurement": "inhibition at 100 µM", "setting": "[2]", "value": 78, "unit": "%"}]}
{"smiles": "O=C(NCc1csc(-c2ccc(Cl)cc2)n1)c1cc(C(F)(F)F)cc(C(F)(F)F)c1", "values": [{"measurement": "IC50", "setting": "[1]", "value": 4.1, "unit": "µM"}]}
{"smiles": "O=C(CC1CC(c2cc(C(F)(F)F)cc(C(F)(F)F)c2)=NO1)Nc1ccc(Cl)cc1", "note": "(centres undefined)", "values": [{"measurement": "IC50", "setting": "[1]", "value": 4.2, "unit": "µM"}, {"measurement": "inhibition at 100 µM", "setting": "[4]", "value": 38, "unit": "%"}]}
{"smiles": "O=C(c1cc(C(F)(F)F)cc(C(F)(F)F)c1)N1CCC(Nc2ccc(Cl)cc2)CC1", "values": [{"measurement": "IC50", "setting": "[1]", "value": 10.8, "unit": "µM"}, {"measurement": "inhibition at 10 µM", "setting": "[3]", "value": 19, "unit": "%"}, {"measurement": "inhibition at 100 µM", "setting": "[4]", "value": 0, "unit": "%"}]}
{"smiles": "O=C(Nc1ccc(Cl)cc1)c1ccc(NC(=O)c2cc(C(F)(F)F)cc(C(F)(F)F)c2)cc1", "values": [{"measurement": "IC50", "setting": "[1]", "value": "> 100", "unit": "µM"}, {"measurement": "inhibition at 100 µM", "setting": "[2]", "value": 0, "unit": "%"}]}
{"smiles": "O=C(NCCC(=O)N1CCc2cc(Cl)ccc21)c1cc(C(F)(F)F)cc(C(F)(F)F)c1", "values": [{"measurement": "IC50", "setting": "[1]", "value": 13, "unit": "µM"}, {"measurement": "inhibition (INH)", "setting": "[5]", "value": 0, "unit": "%"}, {"measurement": "inhibition at 100 µM", "setting": "[2]", "value": 0, "unit": "%"}]}
